Granule exo inh: lytic granule exocytosis inhibition; AID 651702; inhibition, % at 10 µM; actives 0.66% (n = 360,000); TALL-104 LAMP-1 surface exposure, flow cytometry; cells stimulated with thapsigargin and PMA;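 active = inhibition above about 55%, limit read from the data; inconclusive = no clear call, values can overlap the other calls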
Myeloid diff 2: promotes myeloid progenitor differentiation. ER-HoxA9 myeloid progenitors, lysozyme-GFP differentiation, flow cytometry. calls only at 10 µM. actives 1% (n = 360,000);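 active = normalized GFP-positive differentiation at or above the plate's own cutoff, the solvent-only control mean plus 3 SD; inconclusive = no clear call, values can overlap the other calls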;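 also: cells exposed to compound for four days before flow analysis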
MC4R antag cAMP: human MC4R antagonism in cAMP assay | MC4R-expressing cells, MTII-stimulated cAMP, LANCE TR-FRET | inhibition, % at 6.5 µM | actives 0.48% (n = 360,000) | AID 540295;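 active = inhibition above its plate's cutoff, the mean of tested wells on that plate plus 3 SD, cut at about 29% in these data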;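 also: 0% = Melanotan II alone and 100% = Melanotan II plus saturating MCL0020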
Target sequence (P32245 whole entry, looked up): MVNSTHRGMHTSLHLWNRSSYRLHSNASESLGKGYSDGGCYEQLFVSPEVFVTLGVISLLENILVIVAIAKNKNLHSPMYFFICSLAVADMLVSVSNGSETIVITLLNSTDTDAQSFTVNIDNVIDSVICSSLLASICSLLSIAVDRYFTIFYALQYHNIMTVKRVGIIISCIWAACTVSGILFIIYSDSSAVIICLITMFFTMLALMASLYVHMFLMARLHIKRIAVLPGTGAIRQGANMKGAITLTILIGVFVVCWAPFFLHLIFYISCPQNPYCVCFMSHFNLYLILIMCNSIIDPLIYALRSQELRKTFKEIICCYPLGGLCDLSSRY
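Assay system: human MC4R-expressing U2OS cells; reagent: Melanotan II stimulation of cells; dosing: 6.5 µM single dose; timing: compound 30 min, challenge 1 h, detection 1 h; signal: TR-FRET cAMP assay; replicates: one well per compound, no replicates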
MC4R barr agon: agonists of human melanocortin 4 receptor (MC4R) beta-arrestin; activation, % at 8.9 µM; P32245; AID 540308; actives 0.98% (n = 360,000); U2OS MC4R beta-arrestin complementation, luminescence; percent of melanotan II response, DMSO zero;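 active = activation above a per-plate cutoff, the mean activation of sample wells on that plate plus 3 SD, cut at about 8% in these data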
EBI2 antag: antagonists of human EBI2 receptor. inhibition, % at 5 µM. P32249. EBI2 beta-arrestin recruitment, luminescence, 7a,25-OHC stimulated. actives 0.81% (n = 360,000); in the data active = inhibition above about 38%;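 also: enzyme fragment complementation signal reports receptor beta-arrestin coupling in cells; 0% = agonist plus DMSO wells and 100% = wells without agonist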
Myeloid diff: promotes myeloid progenitor differentiation; shares compounds with Myeloid diff 2; actives 2% (n = 2,300); calls only; ER-HoxA9 myeloid progenitors, GFP/Mac1 double-positive flow;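 active = share of green or green-and-red cells above 9 and 9% in run 1 or 4 and 3% in run 2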
GFP autofluor: flagged as fluorescent in myeloid differentiation counter-screen; fluorescence response, % (test concentration not listed); ER-HoxA9 myeloid progenitors, no estrogen, GFP autofluorescence flow cytometry; vehicle wells 0%, positive control 100%; AID 651707; actives 7.4% (n = 2,300); shares compounds with Myeloid diff 2;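 active = over 5% cells positive for green fluorescent reporter, or over 2% positive for both it and APC stain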;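 also: range taken on the double positive population between DMSO and positive control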
Starred values were filed as active, the others as inactive; i = inactive; ? = inconclusive; nt = no result shown; + = active, no number. An excerpt weighted towards active compounds, which were near 3.7% of everything screened.

SMILES	Granule exo inh	Myeloid diff 2	MC4R antag cAMP	MC4R barr agon	EBI2 antag	Myeloid diff	GFP autofluor
Cc1ccccc1OCc1nnc(SCCN2CCCC2)n1-c1ccccc1	1	+	1	2	-9	i	0
CC1(C(=O)Nc2cccc(C#N)c2)CCN1C(=O)C1(c2ccccc2)CC1 (centres undefined)	-2	i	-2	-1	-6	nt	nt
CCOC(=O)C1(C)CCCN1C(=O)c1ccc(OC)cc1 (centres undefined)	-2	i	9	-1	-5	nt	nt
Cc1ccc(C(=O)Nc2ccc(C(=O)N/N=C/c3ccc(C)o3)cc2)cc1	-7	+	2	2	5	i	1
CCCCCNC(=O)C(c1ccc(C#N)cc1)n1c(=O)c(-c2ccco2)nc2ccccc21 (centres undefined)	-5	i	nt	nt	3	i	1
Oc1ccc(Br)cc1-c1ccnn1-c1ccccc1	11	+	-4	1	-5	i	0
Cc1ccc(S(=O)(=O)CCC(=O)Nc2nc(-c3cccnc3)cs2)cc1	-4	?	10	3	-16	nt	nt
CCC(CC)C(=O)N1CCN(Cc2ccc3c(c2)OCO3)CC1	0	i	11	1	0	i	2
Cc1cc(C)c(S(=O)(=O)N2CCN(C(=O)N3CCOCC3)CC2)c(C)c1	2	i	-2	0	-3	nt	nt
CS(=O)(=O)c1ccc2nc(NC(=O)Cc3ccccc3)sc2c1	0	i	13	0	-2	nt	nt
Cc1cc2oc3cc(NCCC4CCCN4C)ccc3c(=O)c2cc1C (centres undefined)	-4	i	-1	0	10	nt	nt
Nc1ccc2c3c(cccc13)C(=O)N(c1ccccc1)C2=O	-4	+	-18	-2	-7	i	0
COc1cccc(C(=O)Nc2ccc(NC(C)=O)cn2)c1	-2	i	-2	0	-5	i	0
O=C(CC1c2cc(F)ccc2C=C(c2ccsc2)N1c1ccc(C#CCCO)cc1)c1ccco1 (centres undefined)	-4	i	nt	nt	2	i	0
c1coc(CNC2C3CC4CC(C3)CC2C4)c1 (centres undefined)	-4	i	-2	0	2	i	0
COc1ccc(-c2cc(C(=O)N3CCN(c4ccccc4OC)CC3)no2)cc1OC	-2	i	14	0	8	i	1
CC(C)(CN1CCCC1)NS(=O)(=O)c1ccccc1	-5	i	1	-2	1	i	0
COc1cc(CC(=O)OCC(=O)c2c[nH]c3ccccc23)cc(OC)c1OC	1	i	3	-4	5	i	9.7*
CC(=O)c1ccc(-c2cnc3c(NC=O)cc(-c4cnn(C)c4)cn23)cc1	3	?	-2	7	-3	nt	nt
CCC(=O)Nc1cccc(NC(=O)CSc2nnc(C3CC3)n2C)c1	2	i	12	2	-5	i	0
Cc1cc2ccccn2c1C(=S)NC(=O)c1ccccc1	3	i	-1	-3	-4	nt	nt
COc1cccc(CNC(=O)CCC2CCCN(C(=O)c3ccc(C)nc3)C2)c1 (centres undefined)	-4	+	6	1	3	i	0
O=C(NCc1cccnc1)c1ccc([N+](=O)[O-])o1	-5	+	1	1	-15	i	2
N#Cc1cc(C#N)c(SCC(=O)N2CC(=O)Nc3ccccc32)nc1N	-1	i	6	-1	3	i	1
CCCCCCCCC1=NCCc2c1[nH]c1ccccc21	33	i	10	2	15	i	0
SMILES	Granule exo inh	Myeloid diff 2	MC4R antag cAMP	MC4R barr agon	EBI2 antag	Myeloid diff	GFP autofluor
COc1ccc(NC(=O)C2=CN3CCS(=O)(=O)N=C3C=C2)c(OC)c1	14	i	7	-1	2	nt	nt
CC(C)(C)OC(=O)NCCc1nc(NC(=O)OCc2ccccc2)sc1C(=O)O	4	i	nt	nt	-1	nt	nt
COc1cc2c(cc1OC)C(c1cc3ccccc3oc1=O)=NC(C)(C)C2	12	i	-7	5	14	i	0
Nc1nc(N)nc(-c2ccc(Cl)cc2)n1	0	i	-1	-1	-2	nt	nt
CCc1ccc(-c2nc(SCC(=O)N3CCOCC3)n[nH]2)cc1	-2	+	12	1	-5	i	14*
c1ccc(CNc2nc(-c3cccs3)nc3ccccc23)nc1	1	i	2	3	6	i	2
COc1ccc(NC(=O)c2ccc(COc3ccccc3OC)o2)cc1OC	2	i	0	-1	7	nt	nt
O=c1[nH][nH]cc1C=Nc1cc(Cl)ccc1O	2	i	9	-3	2	i	0
COc1ccccc1C(=O)Nc1ccc(-c2nnn(CC(=O)NCc3ccco3)n2)cc1	2	?	19	3	-8	nt	nt
O=C(NNC(=O)C12CC3CC(CC(C3)C1)C2)c1ccccc1[N+](=O)[O-]	1	i	-2	-2	4	i	0
CC1Cc2ccccc2N1C(=O)CN1C(=O)NC2(CCCCC2)C1=O (centres undefined)	4	i	12	-1	-13	nt	nt
CCOC(=O)C1CCN(C(=O)C2CCN(S(=O)(=O)c3cccc4nsnc34)CC2)CC1	2	i	-5	-3	-7	nt	nt
CCOC(=O)N1CCN(C(=O)CSCC(=O)Nc2nc(-c3ccc(C)cc3)cs2)CC1	1	i	1	0	10	i	0
Cc1noc(C)c1C(=O)N1CCN(c2ccccc2O)CC1	16	i	2	0	-10	nt	nt
Cc1cc(NC(=O)c2ccccc2Cl)no1	-2	nt	13	-1	-5	nt	nt
CC(=O)Nc1ccc(NC(=O)CNC(=O)c2sc3ccccc3c2Cl)cc1	-1	i	5	0	8	nt	nt
COc1ccc(-c2ccc3[nH]c4c(c3c2)CCN2C(=O)[C@@H]([C@H](C)O)[C@@H](N(C)C(=O)Nc3cc(Cl)cc(Cl)c3)C[C@@H]42)cc1	15	i	21	0	21	nt	nt
CCc1ccc(OCc2nnc(SCC(=O)NC3CCCCC3)o2)cc1	-5	i	5	-1	11	nt	nt
CC(C)CC(=O)Nc1ccc(-c2cn3ccsc3n2)cc1	-2	i	4	1	6	nt	nt
O=C(COC(=O)c1cc(=O)[nH]c2ccccc12)Nc1ccc(Cl)cn1	6	i	-4	0	6	nt	nt

Screening results (PubChem)
